Measured values as given in ChEMBL document CHEMBL5036319, “Discovery of Novel Benzothiazepinones as Irreversible Covalent Glycogen Synthase Kinase 3β Inhibitors for the Treatment of Acute Promyelocytic Leukemia” (J Med Chem, 2021).
Active and inactive are the calls of the source. No cut-off for these calls is given here.

Legend:
[1] = Induction in caspase-mediated apoptosis in human NB-4 cells assessed as late apoptotic cells at 25 uM incubated for 24 hrs by Annexin V-FITC/propidium iodide staining based flow cytometry analysis (reference value: 1.06%); format: functional
[2] = Induction in caspase-mediated apoptosis in human NB4-DR1 cells assessed as late apoptotic cells at 100 uM incubated for 24 hrs by Annexin V-FITC/propidium iodide staining based flow cytometry analysis (reference value: 1.47%); format: functional
NB-4 [3] = test: Cytotoxicity against human NB-4 cells assessed as reduction in cell viability measured after 24 hrs by CCK-8 assay; format: functional, cell-based; conditions: NB-4, 24 h
Summary of the method: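 Cells were grown in RPMI-1640 or high-glucose DMEM with 10% FBS at 37 °C, 5% CO2, and seeded at 3 × 10^4 cells/well. Exposure was 24 h across serial concentrations (0−1000 μM in the screen). […] Three independent experiments, mean ± SEM.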

[4] = Induction in caspase-mediated apoptosis in human NB4-DR1 cells assessed as late apoptotic cells at 12.5 uM incubated for 24 hrs by Annexin V-FITC/propidium iodide staining based flow cytometry analysis (reference value: 1.47%); format: functional
[5] = Induction in caspase-mediated apoptosis in human NB-4 cells assessed as viable cells at 25 uM incubated for 24 hrs by Annexin V-FITC/propidium iodide staining based flow cytometry analysis (reference value: 96.6%); format: functional; conditions: read-out: Activity
[6] = Induction in caspase-mediated apoptosis in human NB-4 cells assessed as late apoptotic cells at 100 uM incubated for 24 hrs in presence of Z-VAD-FMK by Annexin V-FITC/propidium iodide staining based flow cytometry analysis (reference value: 1.15%); format: functional
NB-4 [7] = test: Antitumor activity against human NB-4 cells xenografted in BALB/c nude mouse assessed as reduction in tumor mass at 15 mg/kg/day, ip administered for 2 weeks; format: functional, organism-based
Summary of the method: (§1)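 Female Balb/c nude mice, 4 weeks old, received 2 × 10^6 NB4 cells s.c. in the right flank. Once tumours reached about 0.5 cm diameter, mice were randomised to corn-oil vehicle or drug in corn oil (n = 5). Dosing was 15 mg/kg/d i.p. once daily for 2 weeks. Caliper volume (length × width²)/2 was taken every other day, and tumours were excised and weighed at the end.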

[8] = Induction in caspase-mediated apoptosis in human NB-4 cells assessed as late apoptotic cells at 50 uM incubated for 24 hrs in presence of Z-VAD-FMK by Annexin V-FITC/propidium iodide staining based flow cytometry analysis (reference value: 1.15%); format: functional
[9] = Induction in caspase-mediated apoptosis in human NB-4 cells assessed as necrotic cells at 100 uM incubated for 24 hrs by Annexin V-FITC/Propidium iodide staining based flow cytometry analysis (reference value: 0.352%); format: functional
[10] = Induction in caspase-mediated apoptosis in human NB4-DR1 cells assessed as necrotic cells at 100 uM incubated for 24 hrs in presence of Z-VAD-FMK by Annexin V-FITC/propidium iodide staining based flow cytometry analysis (reference value: 0.223%); format: functional
[11] = Induction in caspase-mediated apoptosis in human NB4-DR1 cells assessed as early apoptotic cells at 100 uM incubated for 24 hrs by Annexin V-FITC/propidium iodide staining based flow cytometry analysis (reference value: 1.43%); format: functional
[12] = Induction in caspase-mediated apoptosis in human NB-4 cells assessed as necrotic cells at 25 uM incubated for 24 hrs in presence of Z-VAD-FMK by Annexin V-FITC/propidium iodide staining based flow cytometry analysis (reference value: 0.167%); format: functional
NB-4 [13] = test: Effect on glycogen synthase phosphorylation in human NB-4 cells assessed as reduction in ratio of p-GS to GS measured after 24 hrs by Western blot analysis; format: functional, cell-based
Summary of the method: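 NB4 and NB4-R1 cells were treated 24 h at several concentrations and lysed in RIPA. Equal protein was immunoblotted for phospho-glycogen synthase (Ser641), total GS and β-actin, with ECL detection. Band densities were quantified as the p-GS/GS ratio. n = 3, mean ± SEM.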

[14] = Induction in caspase-mediated apoptosis in human NB-4 cells assessed as necrotic cells at 100 uM incubated for 24 hrs in presence of Z-VAD-FMK by Annexin V-FITC/propidium iodide staining based flow cytometry analysis (reference value: 0.167%); format: functional
[15] = Induction in caspase-mediated apoptosis in human NB-4 cells assessed as late apoptotic cells at 12.5 uM incubated for 24 hrs in presence of Z-VAD-FMK by Annexin V-FITC/propidium iodide staining based flow cytometry analysis (reference value: 1.15%); format: functional
[16] = Induction in caspase-mediated apoptosis in human NB-4 cells assessed as necrotic cells at 50 uM incubated for 24 hrs by Annexin V-FITC/Propidium iodide staining based flow cytometry analysis (reference value: 0.352%); format: functional
[17] = Induction in caspase-mediated apoptosis in human NB-4 cells assessed as viable cells at 12.5 uM incubated for 24 hrs in presence of Z-VAD-FMK by Annexin V-FITC/propidium iodide staining based flow cytometry analysis (reference value: 96.8%); format: functional; conditions: read-out: Activity
[18] = Induction in caspase-mediated apoptosis in human NB4-DR1 cells assessed as necrotic cells at 50 uM incubated for 24 hrs in presence of Z-VAD-FMK by Annexin V-FITC/propidium iodide staining based flow cytometry analysis (reference value: 0.223%); format: functional
[19] = Induction in caspase-mediated apoptosis in human NB4-DR1 cells assessed as viable cells at 50 uM incubated for 24 hrs by Annexin V-FITC/propidium iodide staining based flow cytometry analysis (reference value: 96.9%); format: functional; conditions: read-out: Activity
[20] = Induction in caspase-mediated apoptosis in human NB-4 cells assessed as late apoptotic cells at 100 uM incubated for 24 hrs by Annexin V-FITC/propidium iodide staining based flow cytometry analysis (reference value: 1.06%); format: functional
[21] = biological target: Glycogen synthase kinase-3 alpha (Homo sapiens) (UniProt P49840); test: Inhibition of recombinant human GSK-3alpha at 100 uM by mobility shift assay relative to control
[22] = Induction in caspase-mediated apoptosis in human NB-4 cells assessed as necrotic cells at 12.5 uM incubated for 24 hrs by Annexin V-FITC/Propidium iodide staining based flow cytometry analysis (reference value: 0.352%); format: functional
[23] = Induction in caspase-mediated apoptosis in human NB-4 cells assessed as viable cells at 50 uM incubated for 24 hrs in presence of Z-VAD-FMK by Annexin V-FITC/propidium iodide staining based flow cytometry analysis (reference value: 96.8%); format: functional; conditions: read-out: Activity
NB-4 [24] = test: Antitumor activity against human NB-4 cells xenografted in BALB/c nude mouse assessed as tumor growth inhibition at 15 mg/kg/day, ip administered for 2 weeks relative to control; format: functional; conditions: NB-4, ip, 336 h, read-out: TGI; summary of the method: as §1
[25] = Induction in caspase-mediated apoptosis in human NB-4 cells assessed as early apoptotic cells at 100 uM incubated for 24 hrs by Annexin V-FITC/propidium iodide staining based flow cytometry analysis (reference value: 2.02%); format: functional
[26] = biological target: Glycogen synthase kinase-3 beta (Homo sapiens, UniProt P49841); test: Inhibition of recombinant human GSK-3beta using GS-2 peptide as substrate incubated for 30 mins in presence of ATP by kinase-glo luminescence assay
Chain of Glycogen synthase kinase-3 beta (P49841 whole entry): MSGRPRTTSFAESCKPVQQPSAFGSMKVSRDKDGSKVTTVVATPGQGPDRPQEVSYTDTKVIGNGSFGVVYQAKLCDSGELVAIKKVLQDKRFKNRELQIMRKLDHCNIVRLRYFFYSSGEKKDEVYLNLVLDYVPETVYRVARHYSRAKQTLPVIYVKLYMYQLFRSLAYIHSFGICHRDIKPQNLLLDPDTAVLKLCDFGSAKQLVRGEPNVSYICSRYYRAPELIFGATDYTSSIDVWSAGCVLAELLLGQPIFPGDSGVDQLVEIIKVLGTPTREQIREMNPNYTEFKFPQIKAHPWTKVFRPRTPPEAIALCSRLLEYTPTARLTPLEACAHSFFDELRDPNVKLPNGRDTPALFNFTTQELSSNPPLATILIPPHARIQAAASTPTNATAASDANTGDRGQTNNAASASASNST

Chain of Glycogen synthase kinase-3 alpha (Homo sapiens) (P49840 2-483 limits assumed): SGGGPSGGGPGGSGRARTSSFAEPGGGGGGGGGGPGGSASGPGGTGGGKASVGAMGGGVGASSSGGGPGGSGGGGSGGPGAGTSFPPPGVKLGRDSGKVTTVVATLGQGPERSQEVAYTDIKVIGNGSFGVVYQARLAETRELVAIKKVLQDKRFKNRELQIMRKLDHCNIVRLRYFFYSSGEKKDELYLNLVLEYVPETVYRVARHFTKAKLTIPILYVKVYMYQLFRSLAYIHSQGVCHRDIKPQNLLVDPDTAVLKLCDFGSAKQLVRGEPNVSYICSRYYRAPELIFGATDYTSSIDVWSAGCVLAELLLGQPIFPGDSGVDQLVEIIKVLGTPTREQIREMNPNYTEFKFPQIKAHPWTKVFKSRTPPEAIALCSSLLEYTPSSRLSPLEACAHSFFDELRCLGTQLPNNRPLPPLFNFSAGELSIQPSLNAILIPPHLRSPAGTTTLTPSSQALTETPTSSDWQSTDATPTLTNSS

Question: With `C=CC(=O)N1C(=O)CC(c2ccc(F)cc2)Sc2ccccc21` (stereo unspecified) as the compound, how does the Activity [1] read?
Answer: 45.6%

Question: And the Activity [2]?
Answer: 46.8%

Question: What about the IC50 (NB-4 [3]) of the same compound?
Answer: 19.6 µM

Question: What about the Activity [4] of the same compound?
Answer: 5.54%

Question: What about the viability at 25 µM [5] of the same compound?
Answer: 36.4%

Question: And the Activity [6]?
Answer: 19.6%

Question: And the Activity (NB-4 [7])?
Answer: Active

Question: What about the Activity [8] of the same compound?
Answer: 11.7%

Question: And the Activity [9]?
Answer: 4.39%

Question: And the Activity [10]?
Answer: 1.4%

Question: And the Activity [11]?
Answer: 4.16%

Question: What about the Activity [12] of the same compound?
Answer: 1.38%

Question: What about the Activity (NB-4 [13]) of the same compound?
Answer: Active

Question: What about the Activity [14] of the same compound?
Answer: 2.88%

Question: What about the Activity [15] of the same compound?
Answer: 7.39%

Question: What about the Activity [16] of the same compound?
Answer: 4.51%

Question: And the viability at 12.5 µM [17]?
Answer: 86.4%

Question: And the Activity [18]?
Answer: 0.584%

Question: And the viability at 50 µM [19]?
Answer: 79.7%

Question: And the Activity [20]?
Answer: 85.5%

Question: And the inhibition [21]?
Answer: 87.3%

Question: And the Activity [22]?
Answer: 6.13%

Question: And the viability at 50 µM [23]?
Answer: 78.6%

Question: And the inhibition in vivo at 15 mg/kg/day (NB-4 [24])?
Answer: 76%

Question: What about the Activity [25] of the same compound?
Answer: 4.21%

Question: And the IC50 [26]?
Answer: 6.6 µM
